Laboratory results: publication PMC5270551 (Biochemistry, 2015)
Where two headings read alike, the source gives them in different places. Where a SMILES comes first, the peptide text is derived from it. Bridges are numbered along the chain shown (N, C = ends).

What was measured:
E. coli cyto-GFP = format: cell-based, Escherichia coli
Procedure, shortened: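 An E. coli strain carrying cytoplasmic GFP, in mid-log or stationary phase, was exposed to test peptide across 0–80 μM. Cell length and mean GFP fluorescence intensity (arbitrary units) were taken from fluorescence images, and untreated and treated means were compared by Student's t-test.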

[1] = cited from earlier work
[2] = test system: Acinetobacter baumannii 17978; format: cell-based
[3] = test system: Klebsiella pneumoniae 13883; experiment: Morphology imaging of Gram-negative bacteria; format: cell-based; conditions: 20 μM peptide, 1 × 10^8 CFU/mL, mid-log, 1 h 37 °C
Procedure, shortened: (§1)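 Mid-log bacteria at 1 × 10^8 CFU/mL were exposed to test peptide (20 μM; 40 μM for P. aeruginosa) for 1 h at 37 °C in 10 mM sodium phosphate buffer, pH 7.4, with 1% v/v TSB, then imaged by microscopy for morphology.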

[4] = test system: Pseudomonas aeruginosa PAO1; format: cell-based
E. coli CFT073 = experiment: Morphology imaging of Gram-negative bacteria; format: cell-based, Escherichia coli; conditions: 20 μM HD5ox, 1 × 10^8 CFU/mL, mid-log, 1 h 37 °C; R-HD5ox Figure S19
Procedure, shortened: as §1

E. coli K-12 = experiment: Morphology imaging of Gram-negative bacteria; format: cell-based, Escherichia coli; conditions: 20 μM peptide, 1 × 10^8 CFU/mL, mid-log, 1 h 37 °C
Procedure, shortened: as §1

E. coli ATCC 25922 [5] = experiment: Morphology imaging by phase-contrast microscopy and SEM; format: cell-based, Escherichia coli; conditions: for cells elongated (length 5 μm or greater) / cells exhibiting blebs: 1 × 10^8 CFU/mL, mid-log, 1 h 37 °C
E. coli ATCC 25922 [6] = format: cell-based, Escherichia coli; conditions: for log-reduction in CFU/mL: 4 μM peptide

Question: What does the source list for `CC[C@H](C)[C@@H]1NC(=O)[C@H](CCC(=O)O)NC(=O)[C@@H]2CSSC[C@@H]3NC(=O)[C@H](Cc4ccc(O)cc4)NC(=O)[C@@H](NC(=O)[C@@H](NC(=O)[C@H](C)N)[C@@H](C)O)CSSC[C@@H](C(=O)N[C@@H](CCCNC(=N)N)C(=O)O)NC(=O)[C@H](CSSC[C@H](NC(=O)[C@H](CCCNC(=N)N)NC(=O)CNC(=O)[C@H]([C@@H](C)O)NC(=O)[C@H](CCCNC(=N)N)NC3=O)C(=O)N[C@@H](C)C(=O)N[C@@H]([C@@H](C)O)C(=O)N[C@@H](CCCNC(=N)N)C(=O)N[C@@H](CCC(=O)O)C(=O)N[C@@H](CO)C(=O)N[C@@H](CC(C)C)C(=O)N[C@@H](CO)C(=O)NCC(=O)N[C@@H](C(C)C)C(=O)N2)NC(=O)[C@H](CC(C)C)NC(=O)[C@H](CCCNC(=N)N)NC(=O)[C@H](Cc2ccc(O)cc2)NC(=O)[C@H](CC(C)C)NC(=O)[C@H](CCCNC(=N)N)NC(=O)CNC(=O)[C@H](CO)NC1=O` [HD5ox] (H-ATCYCRTGRCATRESLSGVCEISGRLYRLCCR-OH; disulfide 3-31, 5-20, 10-30 (inferred); N-terminus and C-terminus assumed)?
Answer: mean cell length after treatment (E. coli cyto-GFP; mid-log phase, increasing HD5ox (0–80 μM), from 2.8 ± 0.8 μm without peptide): 3.4 ± 1.0 μm; mean GFP fluorescence intensity after treatment (E. coli cyto-GFP; mid-log phase, increasing HD5ox (0–80 μM), from 155 ± 48 units without peptide): 93 ± 47 units; mean cell length after treatment (E. coli cyto-GFP; stationary phase, from 3.0 ± 0.8 μm without peptide): 2.9 ± 0.7 μm; mean GFP fluorescence intensity after treatment (E. coli cyto-GFP; stationary phase, from 112 ± 38 units without peptide): 139 ± 53 units; oligomeric form at neutral pH [1]: tetramers; bacterial morphology ([2]; 20 μM peptide, 1 × 10^8 CFU/mL, mid-log, 1 h 37 °C): bleb formation, elongation, and clumping; HD5ox concentration at which blebs were displayed ([2]; 17978, 1 h): 10 µM; bacterial morphology [3]: bleb formation, elongation, and clumping; bacterial morphology ([4]; 40 μM peptide, 1 × 10^8 CFU/mL, mid-log, 1 h 37 °C): bleb formation, elongation, and clumping; HD5ox concentration at which blebs were observed (only at this concentration) ([4]; PAO1, 1 h): 40 µM; bacterial morphology (E. coli CFT073): bleb formation, elongation, and clumping; bacterial morphology (E. coli K-12): bleb formation, elongation, and clumping; cells elongated (length 5 μm or greater) (E. coli ATCC 25922 [5]; 20 μM peptide, n = 212 cells): 2%; cells exhibiting blebs (E. coli ATCC 25922 [5]; 20 μM peptide, n = 212 cells): ~ 17%; bacterial morphology with NaCl (E. coli ATCC 25922 [5]; 40 μM peptide co-treated with 200 mM NaCl): smooth morphology similar to that of the untreated control; bacterial morphology (phase-contrast) (E. coli ATCC 25922 [5]; 2 and 4 μM peptide, mid-log phase, 1 × 10^6 CFU/mL, standard AMA conditions): formation of large bulges; cells elongated (length 5 μm or greater) (E. coli ATCC 25922 [5]; ≥40 μM peptide, n = 203 cells): ≥ 4%; cells exhibiting blebs (E. coli ATCC 25922 [5]; ≥40 μM peptide, n = 203 cells): ~ 30%; log-reduction in CFU/mL (E. coli ATCC 25922 [6]; mid-log phase E. coli): ~ 4 fold log-reduction in CFU/mL; log-reduction in CFU/mL (E. coli ATCC 25922 [6]; stationary phase E. coli): ~ 2 fold log-reduction in CFU/mL; log reduction in CFU/mL (E. coli ATCC 25922 [6]; 40 μM peptide, modified AMA conditions, 1 × 10^8 CFU/mL): ≈ 2 fold log reduction in CFU/mL; antibacterial activity in presence of Zn(II) (E. coli ATCC 25922 [6]; 2:1 Zn(II):HD5ox molar ratio): loss of antibacterial activity; HD5ox activity in presence of divalent cations (E. coli ATCC 25922 [6]; Ca(II), Mg(II) and Zn(II) added): blocked HD5ox activity; lethal dose for 99.99% killing, LD99.99 (E. coli ATCC 25922 [6]; E. coli ATCC 25922, 1 × 10^6 CFU/mL, n = 3 (Figure 9C)): 8 µM

B1: HD5-TE: Linear form of human α-defensin 5 (iodoacetamide-capped) (peptide, UniProt Q01523 20-94, looked up)
Defensin alpha 5: ESLQERADEATTQKQSGEDNQDLAISFAGNGLSALRTSGSQARATCYCRTGRCATRESLSGVCEISGRLYRLCCR
modifications: Defensin-5 cysteines carbamidomethylated
Question: With B1 as the molecule, how does the “log reduction of CFU/mL” value (E. coli ATCC 25922 [6]; 16 μM peptide) read?
Answer: 2 fold log reduction of CFU/mL

B2: R-HD5[R9K]: rhodamine-HD5 conjugate, fluorophore positioned at R9K mutation site (conjugate, UniProt Q01523 20-94, looked up, variant R9K)
Defensin alpha 5: ESLQERADEATTQKQSGEDNQDLAISFAGNGLSALRTSGSQARATCYCRTGKCATRESLSGVCEISGRLYRLCCR
modifications: Defensin-5 rhodamine label at K9
Question: With B2 as the molecule, how does the “antimicrobial activity against E. coli (in words)” value (E. coli ATCC 25922 [6]; AMA assay) read?
Answer: active against E. coli
